Source: ChEMBL document CHEMBL2396655, “Design, synthesis, and biological evaluation of (E)-N-aryl-2-arylethenesulfonamide analogues as potent and orally bioavailable microtubule-targeted anticancer agents” (J Med Chem, 2013)
Values after ≈ are worked out from the molar mass of the structure shown. Active and inactive are the calls of the source. The calls are words filed in the database; no cut-off is given here.

Tests used:
K562 = assay: Cytotoxicity against human K562 cells after 96 hrs by trypan blue exclusion assay; assay type: functional, cell-based; details: for IC50: K562, 96 h
Method in brief: (§1)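 Cells were grown in DMEM or RPMI with 10% FBS and plated at 2.5×10⁴ cells/well in 12-well dishes. Compounds were added 24 h later at various concentrations. After 96 h, viable cells were counted by trypan blue exclusion from duplicate wells. Results are the mean of two independent experiments.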

DU-145 = assay: Cytotoxicity against human DU145 cells after 96 hrs by trypan blue exclusion assay; assay type: functional, cell-based; details: for IC50: DU-145, 96 h; method in brief: as §1
[1] = Solubility of the compound in water; assay type: physicochemical
Tubulin (Sus scrofa) = Tubulin (Sus scrofa) (UniProt P02554+P02550); assay: Competitive binding affinity to pig brain tubulin paclitaxel binding site at 0.1 to 100 uM after 1 hr by mass spectrophotometric analysis in presence of paclitaxel and GTP
Method in brief: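 Porcine brain tubulin (1.0 mg/mL) in PIPES 80 mM, MgCl₂ 2 mM, EGTA 0.5 mM, pH 6.9, at 37 °C. […] Competitor was 0.1–100 μM for 1 h. Unbound ligand in the 30 kDa ultrafiltrate was measured by MS. Runs were in triplicate; IC50 came from a Hill fit.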

COc1cc(OC)c(/C=C/S(=O)(=O)Nc2ccc(F)c([N+](=O)[O-])c2)c(OC)c1
Activity (K562): Dose-dependent effect | IC50 (K562): 75 µM | Activity (DU-145): Dose-dependent effect | IC50 (DU-145): 100 µM

COC(=O)CNc1cc(NS(=O)(=O)/C=C/c2c(OC)cc(OC)cc2OC)ccc1OC
Activity (K562): Dose-dependent effect | IC50 (K562): 0.35 µM | Activity (DU-145): Dose-dependent effect | IC50 (DU-145): 0.35 µM

COc1ccc(/C=C/S(=O)(=O)Nc2c(F)c(F)c(F)c(F)c2F)cc1[N+](=O)[O-]
Activity (K562): Dose-dependent effect | IC50 (K562): 75 µM | Activity (DU-145): Dose-dependent effect | IC50 (DU-145): 100 µM

COc1ccc(NS(=O)(=O)/C=C/c2c(OC)cc(O)cc2OC)cc1
Activity (K562): Dose-dependent effect | IC50 (K562): 10 µM | Activity (DU-145): Dose-dependent effect | IC50 (DU-145): 10 µM

COc1ccc(NS(=O)(=O)/C=C/c2c(OC)cc(OCCCC(=O)O)cc2OC)cc1O
Activity (K562): Dose-dependent effect | IC50 (K562): 10 µM | Activity (DU-145): Dose-dependent effect | IC50 (DU-145): 10 µM

COc1ccc(NS(=O)(=O)/C=C/c2c(OC)cc(OCCCC(=O)O)cc2OC)cc1[N+](=O)[O-]
Activity (K562): Dose-dependent effect | IC50 (K562): 100 µM | Activity (DU-145): Dose-dependent effect | IC50 (DU-145): 100 µM

COc1cc(OC)c(/C=C/S(=O)(=O)Nc2ccc(F)c(N)c2)c(OC)c1
Activity (K562): Dose-dependent effect | IC50 (K562): 5 µM | Activity (DU-145): Dose-dependent effect | IC50 (DU-145): 10 µM

COc1cc(OC)c(/C=C/S(=O)(=O)Nc2ccc(OC)c(NC(C(=O)O)c3ccc(Br)cc3)c2)c(OC)c1 (configuration not stated)
solubility [1]: 10000 µg/mL (≈ 16.5 mM) | Activity (K562): Dose-dependent effect | IC50 (K562): 0.075 µM | Activity (DU-145): Dose-dependent effect | IC50 (DU-145): 0.25 µM

COC(=O)C(Nc1cc(NS(=O)(=O)/C=C/c2c(OC)cc(OC)cc2OC)ccc1OC)c1ccc(F)cc1 (configuration not stated)
Activity (K562): Dose-dependent effect | IC50 (K562): 2.5 µM | Activity (DU-145): Dose-dependent effect | IC50 (DU-145): 2.5 µM

COc1ccc(/C=C/S(=O)(=O)Nc2ccc(OC)cc2)cc1
Activity (K562): Dose-dependent effect | IC50 (K562): 5 µM | Activity (DU-145): Dose-dependent effect | IC50 (DU-145): 5 µM

COc1ccc(NS(=O)(=O)/C=C/c2ccc(OC)cc2OC)cc1
Activity (K562): Dose-dependent effect | IC50 (K562): 15 µM | Activity (DU-145): Dose-dependent effect | IC50 (DU-145): 15 µM

COc1cc(OC)c(/C=C/S(=O)(=O)Nc2ccc(OC)c(NC(C)C(=O)O)c2)c(OC)c1 (configuration not stated)
solubility [1]: 10000 µg/mL (≈ 21.4 mM) | Activity (K562): Dose-dependent effect | IC50 (K562): 0.008 µM | Activity (DU-145): Dose-dependent effect | IC50 (DU-145): 0.04 µM

COc1ccc(NS(=O)(=O)/C=C/c2cc(OC)c(OC)c(OC)c2)cc1
Activity (K562): Dose-dependent effect | IC50 (K562): 35 µM | Activity (DU-145): Dose-dependent effect | IC50 (DU-145): 35 µM

COc1cc(OC)c(/C=C/S(=O)(=O)Nc2cc(N)c(OC)c(N)c2)c(OC)c1
Activity (K562): Dose-dependent effect | IC50 (K562): 7.5 µM | Activity (DU-145): Dose-dependent effect | IC50 (DU-145): 2.5 µM

COc1ccc(NS(=O)(=O)/C=C/c2c(OC)cccc2OC)cc1
Activity (K562): Dose-dependent effect | IC50 (K562): 5 µM | Activity (DU-145): Dose-dependent effect | IC50 (DU-145): 0.375 µM

COc1cc(OC)c(/C=C/S(=O)(=O)Nc2ccc(OC)c(OC(=O)C(C)(C)C3=C(C)C(=O)C=C(C)C3=O)c2)c(OC)c1
Activity (K562): Dose-dependent effect | IC50 (K562): 0.008 µM | Activity (DU-145): Dose-dependent effect | IC50 (DU-145): 0.009 µM

CC(=O)O[C@@]12CO[C@@H]1C[C@H](O)[C@@]1(C)C(=O)[C@H](O)C3=C(C)[C@@H](OC(=O)[C@H](O)[C@@H](NC(=O)OC(C)(C)C)c4ccccc4)C[C@@](O)([C@@H](OC(=O)c4ccccc4)[C@H]21)C3(C)C
Activity (Tubulin (Sus scrofa)): Active
